# Paper PMC4561207 (Child's nervous system : ChNS : official journal of the …, 2015)
# Assay: Adverse events regardless of attribution
# Assay type: in vivo, human
# How it was run: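 Children with recurrent/refractory CNS tumours took oral drug once daily, continuously, in 28-day cycles. Dosing was stratified by EIACD use, with start/escalation levels 20–40 mg/m² (no EIACD) or 15–32 mg/m² (EIACD). Monitoring included weekly exam, serum chemistries, CBC and urine protein for 8 weeks, and TSH before each cycle. Events other than hypertension were graded by CTCAE v3, later v4.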
structure (smiles),measurement,setting,value
"COc1cc2c(Oc3ccc4[nH]c(C)cc4c3F)ncnc2cc1OCCCN1CCCC1 [cediranib, Cediranib]","Anemia, events (patients)",grade 3 AE,2(2)
same,"Aspartate aminotransferase increased, events (patients)",grade 3 AE,2(2)
same,"Blurred vision, events (patients)",grade 3 AE,1(1)
same,"Capillary leak syndrome, events (patients)",grade 3 AE,1(1)
same,"Chest wall pain, events (patients)",grade 3 AE,1(1)
same,"Confusion, events (patients)",grade 3 AE,1(1)
same,"Dehydration, events (patients)",grade 3 AE,4(4)
same,"Depressed level of consciousness, events (patients)",grade 3 AE,2(2)
same,"Diarrhea, events (patients)",grade 3 AE,3(3)
same,"Dysphasia, events (patients)",grade 3 AE,2(2)
same,"Enterocolitis, events (patients)",grade 3 AE,1(1)
same,"Eye disorders - Other, specify, events (patients)",grade 3 AE,1(1)
same,"Fatigue, events (patients)",grade 3 AE,4(4)
same,"Headache, events (patients)",grade 3 AE,7(5)
same,"Hydrocephalus, events (patients)",grade 3 AE,2(2)
same,"Hyperkalemia, events (patients)",grade 3 AE,1(1)
same,"Hypermagnesemia, events (patients)",grade 3 AE,1(1)
same,"Hypernatremia, events (patients)",grade 3 AE,2(1)
same,"Hypertension, events (patients)",grade 3 AE,10(10)
same,"Hypertriglyceridemia, events (patients)",grade 3 AE,1(1)
same,"Hypokalemia, events (patients)",grade 3 AE,3(2)
same,"Hyponatremia, events (patients)",grade 3 AE,5(5)
same,"Lipase increased, events (patients)",grade 3 AE,1(1)
same,"Lymphocyte count decreased, events (patients)",grade 3 AE,5(3)
same,"Mucositis oral, events (patients)",grade 3 AE,1(1)
same,"Nausea, events (patients)",grade 3 AE,3(3)
same,"Neutrophil count decreased, events (patients)",grade 3 AE,2(2)
same,"Oral pain, events (patients)",grade 3 AE,2(2)
same,"Palmar-plantar erythrodysesthesia syndrome, events (patients)",grade 3 AE,3(3)
same,"Peripheral motor neuropathy, events (patients)",grade 3 AE,2(2)
same,"Proteinuria, events (patients)",grade 3 AE,3(3)
same,"Reversible posterior leukoencephalopathy syndrome, events (patients)",grade 3 AE,1(1)
same,"Seizure, events (patients)",grade 3 AE,3(3)
same,"Vomiting, events (patients)",grade 3 AE,2(2)
same,"Weight loss, events (patients)",grade 3 AE,1(1)
same,"White blood cell decreased, events (patients)",grade 3 AE,1(1)
same,"Alanine aminotransferase increased, events (patients)",grade 4 AE,1(1)
same,"Aspartate aminotransferase increased, events (patients)",grade 4 AE,1(1)
same,"Hypernatremia, events (patients)",grade 4 AE,2(1)
same,"Hyponatremia, events (patients)",grade 4 AE,1(1)
same,"Hypothyroidism, events (patients)",grade 4 AE,1(1)
same,"Lymphocyte count decreased, events (patients)",grade 4 AE,1(1)
same,"Nervous system disorders - Other, specify, events (patients)",grade 4 AE,1(1)
same,"Papilledema, events (patients)",grade 4 AE,1(1)
same,"Seizure, events (patients)",grade 4 AE,1(1)
same,"Abdominal pain, events (patients)",total AE,11(11)
same,"Acidosis, events (patients)",total AE,7(5)
same,"Alanine aminotransferase increased, events (patients)",total AE,70(30)
same,"Alkaline phosphatase increased, events (patients)",total AE,4(3)
same,"Anal mucositis, events (patients)",total AE,1(1)
same,"Anal pain, events (patients)",total AE,1(1)
same,"Anemia, events (patients)",total AE,7(6)
same,"Anorexia, events (patients)",total AE,15(12)
same,"Arthralgia, events (patients)",total AE,1(1)
same,"Aspartate aminotransferase increased, events (patients)",total AE,45(23)
same,"Back pain, events (patients)",total AE,5(4)
same,"Blood bilirubin increased, events (patients)",total AE,18(10)
same,"Blurred vision, events (patients)",total AE,1(1)
same,"Bone pain, events (patients)",total AE,3(2)
same,"Capillary leak syndrome, events (patients)",total AE,1(1)
same,"Cardiac troponin I increased, events (patients)",total AE,1(1)
same,"Chest wall pain, events (patients)",total AE,2(2)
same,"Cholesterol high, events (patients)",total AE,1(1)
same,"Chronic kidney disease, events (patients)",total AE,1(1)
same,"Confusion, events (patients)",total AE,2(2)
same,"Constipation, events (patients)",total AE,9(4)
same,"Cough, events (patients)",total AE,5(4)
same,"Creatinine increased, events (patients)",total AE,5(3)
same,"Dehydration, events (patients)",total AE,8(7)
same,"Depressed level of consciousness, events (patients)",total AE,2(2)
same,"Depression, events (patients)",total AE,3(3)
same,"Diarrhea, events (patients)",total AE,63(32)
same,"Dizziness, events (patients)",total AE,5(3)
same,"Dry mouth, events (patients)",total AE,1(1)
same,"Dry skin, events (patients)",total AE,1(1)
same,"Dyspepsia, events (patients)",total AE,4(4)
same,"Dysphasia, events (patients)",total AE,3(3)
same,"Edema face, events (patients)",total AE,1(1)
same,"Edema limbs, events (patients)",total AE,2(2)
same,"Endocrine disorders - Other, specify, events (patients)",total AE,2(2)
same,"Enterocolitis, events (patients)",total AE,1(1)
same,"Epistaxis, events (patients)",total AE,6(5)
same,"Eye disorders - Other, specify, events (patients)",total AE,2(2)
same,"Fatigue, events (patients)",total AE,25(20)
same,"Fecal incontinence, events (patients)",total AE,2(2)
same,"Fever, events (patients)",total AE,3(3)
same,"Flushing, events (patients)",total AE,3(1)
same,"GGT increased, events (patients)",total AE,1(1)
same,"Gastritis, events (patients)",total AE,2(2)
same,"Gastrointestinal disorders - Other, specify, events (patients)",total AE,2(2)
same,"Headache, events (patients)",total AE,38(19)
same,"Hematuria, events (patients)",total AE,5(3)
same,"Hemoglobin increased, events (patients)",total AE,12(6)
same,"Hoarseness, events (patients)",total AE,1(1)
same,"Hydrocephalus, events (patients)",total AE,4(3)
same,"Hypercalcemia, events (patients)",total AE,6(3)
same,"Hyperglycemia, events (patients)",total AE,22(16)
same,"Hyperkalemia, events (patients)",total AE,4(4)
same,"Hypermagnesemia, events (patients)",total AE,15(9)
same,"Hypernatremia, events (patients)",total AE,16(5)
same,"Hypertension, events (patients)",total AE,59(38)
same,"Hyperthyroidism, events (patients)",total AE,2(2)
same,"Hypertriglyceridemia, events (patients)",total AE,1(1)
same,"Hypoalbuminemia, events (patients)",total AE,34(17)
same,"Hypocalcemia, events (patients)",total AE,26(16)
same,"Hypoglycemia, events (patients)",total AE,6(5)
same,"Hypokalemia, events (patients)",total AE,23(18)
same,"Hypomagnesemia, events (patients)",total AE,9(7)
same,"Hyponatremia, events (patients)",total AE,29(13)
same,"Hypophosphatemia, events (patients)",total AE,21(13)
same,"Hypothyroidism, events (patients)",total AE,21(15)
same,"Hypoxia, events (patients)",total AE,1(1)
same,"INR increased, events (patients)",total AE,1(1)
same,"Intracranial hemorrhage, events (patients)",total AE,4(4)
same,"Investigations - Other, specify, events (patients)",total AE,2(2)
same,"Joint effusion, events (patients)",total AE,1(1)
same,"Leukoencephalopathy, events (patients)",total AE,1(1)
same,"Lipase increased, events (patients)",total AE,2(1)
same,"Lymphocyte count decreased, events (patients)",total AE,31(13)
same,"Malaise, events (patients)",total AE,3(1)
same,"Mucositis oral, events (patients)",total AE,4(4)
same,"Myalgia, events (patients)",total AE,3(3)
same,"Nausea, events (patients)",total AE,25(16)
same,"Nervous system disorders - Other, specify, events (patients)",total AE,4(4)
same,"Neutrophil count decreased, events (patients)",total AE,23(11)
same,"Non-cardiac chest pain, events (patients)",total AE,3(3)
same,"Oral pain, events (patients)",total AE,4(4)
same,"Pain in extremity, events (patients)",total AE,9(7)
same,"Pain, events (patients)",total AE,4(4)
same,"Palmar-plantar erythrodysesthesia syndrome, events (patients)",total AE,17(7)
same,"Papilledema, events (patients)",total AE,1(1)
same,"Pericardial effusion, events (patients)",total AE,1(1)
same,"Peripheral motor neuropathy, events (patients)",total AE,4(4)
same,"Platelet count decreased, events (patients)",total AE,26(18)
same,"Pleural effusion, events (patients)",total AE,1(1)
same,"Proteinuria, events (patients)",total AE,40(21)
same,"Rash acneiform, events (patients)",total AE,2(2)
same,"Rash maculo-papular, events (patients)",total AE,6(5)
same,"Rectal pain, events (patients)",total AE,1(1)
same,"Renal and urinary disorders - Other, specify, events (patients)",total AE,1(1)
same,"Respiratory, thoracic and mediastinal disorders - Other, specify, events (patients)",total AE,2(2)
same,"Reversible posterior leukoencephalopathy syndrome, events (patients)",total AE,2(1)
same,"Seizure, events (patients)",total AE,7(6)
same,"Serum amylase increased, events (patients)",total AE,1(1)
same,"Skin and subcutaneous tissue disorders - Other, specify, events (patients)",total AE,2(2)
same,"Skin ulceration, events (patients)",total AE,2(2)
same,"Stomach pain, events (patients)",total AE,3(3)
same,"Urinary frequency, events (patients)",total AE,2(2)
same,"Urinary retention, events (patients)",total AE,3(3)
same,"Vascular disorders - Other, specify, events (patients)",total AE,2(2)
same,"Voice alteration, events (patients)",total AE,2(2)
same,"Vomiting, events (patients)",total AE,41(21)
same,"Weight loss, events (patients)",total AE,5(5)
same,"White blood cell decreased, events (patients)",total AE,23(14)
